Published values collected from several papers.
Compare with care: the assays were run in different laboratories.
Cell line: HT-29
Read-out: cell growth or viability

SMILES	assay	setting	measurement	result
CCN(CC)CCNC(=O)c1c(C)[nH]c(/C=C2\C(=O)Nc3ccc(F)cc32)c1C		30 µM	inhibition	59.5%
CC/C(=C(\c1ccccc1)c1ccc(OCCN(C)C)cc1)c1ccccc1	ATP luminescence	72 h	EC90	8400 nM
COc1ccc(C(=O)/C=C/c2cc3c(cc2Br)OCO3)cc1S(N)(=O)=O	SRB	48 h	GI50	1900 nM
COc1cccc(Oc2ccccc2NC(=O)CNC(=O)c2cccc3ccccc23)c1	SRB	48 h	GI50	110 nM
Cc1cc(C)n(C(=S)[S][Au][PH](CCCCCC[PH]([Au][S]C(=S)n2nc(C)cc2C)(c2ccccc2)c2ccccc2)(c2ccccc2)c2ccccc2)n1			GI50	458 nM
COc1ccc(C(=O)/C=C/c2cccc(Br)c2)cc1S(N)(=O)=O	SRB	48 h	GI50	1600 nM
Cn1c(=O)c(NN=C2C(=O)Nc3ccc(F)cc32)nc2ccccc21		30 µM	inhibition	48.1%
S=C([S][Au-][P+](CCCCCC[P+]([Au-][S]C(=S)n1cccn1)(c1ccccc1)c1ccccc1)(c1ccccc1)c1ccccc1)n1cccn1			GI50	642 nM
